Tests used:
[1] = molecular target: Sulfonylurea receptor 2, Kir6.2 (Homo sapiens) (UniProt Q14654+O60706); experiment: Hill Coefficient calculated by curve fitting of data to a single binding site model; type: protein-complex assay
Outline: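 Competition curves from displacement of 14 nM [3H]P1075 from canine cardiac P3 membranes (500–700 μg, 60 min, MgATP/vanadate/Mg2+ sucrose-Tris buffer pH 7.4, filtration read-out) were fitted to a single-site model to give the Hill coefficient.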

Rattus norvegicus [2] = species on record: Rattus norvegicus; experiment: Inhibitory concentration against methoxamine-induced contractions in rat aorta; type: functional, organism-based
Rattus norvegicus [3] = species on record: Rattus norvegicus; experiment: Effective concentration required to increase time to the onset of contracture (TTC) in globally ischemic rat hearts; type: functional

Question: Which Hill coefficient [1] does the source give for `COc1ccc(Cl)cc1C(=O)NCCc1ccc(S(=O)(=O)NC(=O)NC2CCCCC2)cc1` [GLYBURIDE] here?
Answer: 0.67

Question: What does the source list for `CC(/N=C(\NC#N)Nc1ccc(C#N)cc1)C(C)(C)C` (stereo not given)?
Answer: IC50 (Rattus norvegicus [2]; Rattus norvegicus, Aorta): 30.3 nM; EC25 (Rattus norvegicus [3]): 390 nM; Hill coefficient [1]: 0.75

Question: Which IC50 (Rattus norvegicus [2]; Rattus norvegicus, Aorta) does the source give for `CCC(C)(C)/N=C(\NC#N)Nc1ccc(S(=O)(=O)N2CCCCC2)cc1` here?
Answer: > 30 nM

Question: And the EC25 (Rattus norvegicus [3])?
Answer: >10000 nM

Question: `CC1(C)Oc2ccc(C#N)cc2[C@H](N2CCCC2=O)[C@H]1O` (single isomer, unassigned) [(-)-CROMAKALIM] was tested. Which IC50 (Rattus norvegicus [2]) did it give?
Answer: 40.1 nM

Question: What about the EC25 (Rattus norvegicus [3]) of the same compound?
Answer: 2300 nM

Question: Which results are given for `CC(C)(C)/N=C(\NC#N)Nc1ccc(C#N)cc1`?
Answer: IC50 (Rattus norvegicus [2]; Rattus norvegicus, Aorta): 530 nM; EC25 (Rattus norvegicus [3]): 1380 nM; Hill coefficient [1]: 1.15

Question: Which results are given for `CC1(C)Oc2ccc(C#N)cc2[C@H](N2CCCC2=O)[C@H]1O` [(-)-CROMAKALIM]?
Answer: IC50 (Rattus norvegicus [2]): 6500 nM; EC25 (Rattus norvegicus [3]): >30000 nM

Question: What does the source list for `CCC(C)(C)/N=C(\NC#N)Nc1ccc(I)cc1`?
Answer: IC50 (Rattus norvegicus [2]; Rattus norvegicus, Aorta): 1.4 nM; EC25 (Rattus norvegicus [3]): 140 nM; Hill coefficient [1]: 0.76

Question: Which IC50 (Rattus norvegicus [2]; Rattus norvegicus, Aorta) does the source give for `CCC(C)(C)/N=C(\NC#N)Nc1ccc(C#N)cc1` here?
Answer: 130 nM

Question: What about the EC25 (Rattus norvegicus [3]) of the same compound?
Answer: 400 nM

Question: What about the Hill coefficient [1] of the same compound?
Answer: 0.99

Question: Which IC50 (Rattus norvegicus [2]; Rattus norvegicus, Aorta) does the source give for `CCC(C)(C)/N=C(\NC#N)Nc1cccnc1` here?
Answer: 4.4 nM

Question: What about the EC25 (Rattus norvegicus [3]) of the same compound?
Answer: 60 nM

Question: What about the Hill coefficient [1] of the same compound?
Answer: 1.17

Question: Which EC25 (Rattus norvegicus [3]) does the source give for `CCC(C)(C)/N=C(\NC#N)Nc1ccc(I)c(N=[N+]=[N-])c1` here?
Answer: 39 nM

Question: And the Hill coefficient [1]?
Answer: 0.82

Question: For `CC(C)/N=C(\NC#N)Nc1ccc(C#N)cc1`, which Hill coefficient [1] is on record?
Answer: 0.81

Question: With `CC1(C)Oc2ccc(C#N)cc2[C@H](N2CCCC2=O)[C@H]1O` (single isomer, unassigned) as the compound, how does the Hill coefficient [1] read?
Answer: 1.5

Question: `CCC(C)(C)/N=C(\NC#N)Nc1cccc(S(=O)(=O)N2CCCCC2)c1` was tested. Which IC50 (Rattus norvegicus [2]; Rattus norvegicus, Aorta) did it give?
Answer: 12800 nM

Question: And the EC25 (Rattus norvegicus [3])?
Answer: >10000 nM

Question: What does the source list for `C/N=C(\NC#N)Nc1ccc(C#N)cc1`?
Answer: IC50 (Rattus norvegicus [2]; Rattus norvegicus, Aorta): 130000 nM; EC25 (Rattus norvegicus [3]): >10000 nM

Question: What does the source list for `CC(N/C(=N\C#N)Nc1ccncc1)C(C)(C)C` (stereo not given) [PINACIDIL ANHYDROUS]?
Answer: IC50 (Rattus norvegicus [2]; Rattus norvegicus, Aorta): 59.6 nM; EC25 (Rattus norvegicus [3]): 1200 nM; Hill coefficient [1]: 0.86

Question: Which results are given for `CC(/N=C(\NC#N)Nc1cccc(C#N)c1)C(C)(C)C` (stereo not given)?
Answer: IC50 (Rattus norvegicus [2]; Rattus norvegicus, Aorta): 190 nM; EC25 (Rattus norvegicus [3]): 1460 nM; Hill coefficient [1]: 0.67

Question: Which results are given for `CC(/N=C(\NC#N)Nc1ccccc1)C(C)(C)C` (stereo not given)?
Answer: IC50 (Rattus norvegicus [2]; Rattus norvegicus, Aorta): 980 nM; EC25 (Rattus norvegicus [3]): 1290 nM; Hill coefficient [1]: 1.04

Question: `CC1(C)Oc2ccc(C#N)cc2[C@H](N2CCCC2=O)[C@H]1O` was tested. Which Hill coefficient [1] did it give?
Answer: 1.06

From ChEMBL document CHEMBL1131338, “Binding of ATP-sensitive potassium channel (KATP) openers to cardiac membranes: correlation of binding affinities with cardioprotective and smooth muscle relaxing potencies” (J Med Chem, 1998)
